According to ChEMBL document CHEMBL3044673, “Design, synthesis and insecticidal activity of novel phenylpyrazoles containing a 2,2,2-trichloro-1-alkoxyethyl moiety” (2010):

Tests used:
Type in all cases: functional
[1] = tested on: Aphis craccivora; experiment: Insecticidal activity against Aphis craccivora (cowpea aphid) infested tender soybean shoots exposed to 50 mg/kg test compound solution assessed as insect mortality measured 24 hr post compound treatment
Summary of the method: (§1)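 Soybean tender shoots carrying 60 aphids were dipped in test solutions. Solutions were made from a 200 mg L^-1 stock in dimethylformamide, diluted with water containing TW-20. Insects were laboratory-reared, tests were held at 25±1 °C, and mortality was scored.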

[2] = tested on: Plutella xylostella; experiment: Insecticidal activity against Plutella xylostella (diamondback moth) grown on compound pre-treated fresh cabbage leaves assessed as insect mortality at 50 mg/kg measured 3 days post compound treatment by leaf-dip method
Summary of the method: (§2)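 Leaf-dip stomach-toxicity assay on laboratory-reared diamondback moth. Test solutions came from a 200 mg L^-1 stock in dimethylformamide, diluted with water containing TW-20. Control leaves were treated with water and dimethylformamide. Tests were held at 25±1 °C, percentage mortality was scored 3 days after treatment, and each treatment was run three times.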

[3] = tested on: Plutella xylostella; experiment: Insecticidal activity against Plutella xylostella (diamondback moth) grown on compound pre-treated fresh cabbage leaves assessed as insect mortality at 10 mg/kg measured 3 days post compound treatment by leaf-dip method; settings: Plutella xylostella; summary of the method: as §2
[4] = tested on: Aphis craccivora; experiment: Ratio of LC50 of ethiprole to LC50 of test compound against Aphis craccivora (cowpea aphid) infested tender soybean shoots exposed to test compound solution assessed as insect mortality measured 24 hr post compound treatment
[5] = tested on: Culex pipiens pallens; experiment: Insecticidal activity against Culex pipiens pallens (mosquito) assessed as insect mortality at 25 ug/kg measured 1 day post compound treatment; settings: 24 h
Summary of the method: (§3)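 Fourth-instar Culex pipiens pallens larvae, 20 per test, were laboratory-reared and placed in 100 mL of test solution made by adding 1 mL of compound dilution to 99 mL of water. Tests were held at 25±1 °C, percentage mortality was scored 1 day after treatment, and each test was run three times.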

[6] = tested on: Plutella xylostella; experiment: Insecticidal activity against Plutella xylostella (diamondback moth) grown on compound pre-treated fresh cabbage leaves assessed as insect mortality at 2.5 mg/kg measured 3 days post compound treatment by leaf-dip method; summary of the method: as §2
[7] = tested on: Culex pipiens pallens; experiment: Insecticidal activity against Culex pipiens pallens (mosquito) assessed as insect mortality at 100 ug/kg measured 1 day post compound treatment; settings: Culex pipiens, 24 h; summary of the method: as §3
[8] = tested on: Aphis craccivora; experiment: Insecticidal activity against Aphis craccivora (cowpea aphid) infested tender soybean shoots exposed to 2.5 mg/kg test compound solution assessed as insect mortality measured 24 hr post compound treatment; settings: Aphis craccivora, 24 h; summary of the method: as §1
[9] = tested on: Aphis craccivora; experiment: Insecticidal activity against Aphis craccivora (cowpea aphid) infested tender soybean shoots exposed to test compound solution assessed as insect mortality measured 24 hr post compound treatment; summary of the method: as §1
[10] = tested on: Plutella xylostella; experiment: Insecticidal activity against Plutella xylostella (diamondback moth) grown on compound pre-treated fresh cabbage leaves assessed as insect mortality at 200 mg/kg measured 3 days post compound treatment by leaf-dip method; summary of the method: as §2
[11] = tested on: Culex pipiens pallens; experiment: Insecticidal activity against Culex pipiens pallens (mosquito) assessed as insect mortality at 50 ug/kg measured 1 day post compound treatment; settings: 24 h; summary of the method: as §3
[12] = tested on: Plutella xylostella; experiment: Insecticidal activity against Plutella xylostella (diamondback moth) grown on compound pre-treated fresh cabbage leaves assessed as insect mortality at 100 mg/kg measured 3 days post compound treatment by leaf-dip method; summary of the method: as §2
[13] = tested on: Aphis craccivora; experiment: Insecticidal activity against Aphis craccivora (cowpea aphid) infested tender soybean shoots exposed to 5 mg/kg test compound solution assessed as insect mortality measured 24 hr post compound treatment; settings: Aphis craccivora, 24 h; summary of the method: as §1
[14] = tested on: Plutella xylostella; experiment: Insecticidal activity against Plutella xylostella (diamondback moth) grown on compound pre-treated fresh cabbage leaves assessed as insect mortality at 5 mg/kg measured 3 days post compound treatment by leaf-dip method; settings: Plutella xylostella; summary of the method: as §2
[15] = tested on: Aphis craccivora; experiment: Insecticidal activity against Aphis craccivora (cowpea aphid) infested tender soybean shoots exposed to 200 mg/kg test compound solution assessed as insect mortality measured 24 hr post compound treatment; summary of the method: as §1
[16] = tested on: Aphis craccivora; experiment: Insecticidal activity against Aphis craccivora (cowpea aphid) infested tender soybean shoots exposed to 25 mg/kg test compound solution assessed as insect mortality measured 24 hr post compound treatment; summary of the method: as §1
[17] = tested on: Plutella xylostella; experiment: Insecticidal activity against Plutella xylostella (diamondback moth) grown on compound pre-treated fresh cabbage leaves assessed as insect mortality at 25 mg/kg measured 3 days post compound treatment by leaf-dip method; settings: Plutella xylostella; summary of the method: as §2
[18] = tested on: Aphis craccivora; experiment: Insecticidal activity against Aphis craccivora (cowpea aphid) infested tender soybean shoots exposed to 10 mg/kg test compound solution assessed as insect mortality measured 24 hr post compound treatment; settings: Aphis craccivora, 24 h; summary of the method: as §1
[19] = tested on: Aphis craccivora; experiment: Insecticidal activity against Aphis craccivora (cowpea aphid) infested tender soybean shoots exposed to 100 mg/kg test compound solution assessed as insect mortality measured 24 hr post compound treatment; summary of the method: as §1
[20] = tested on: Mythimna separata; experiment: Insecticidal activity against Mythimna separata (Oriental armyworm) grown on compound pre-treated corn leaves assessed as insect mortality at 200 mg/kg measured 3 days post compound treatment by leaf-dip method
[21] = tested on: Culex pipiens pallens; experiment: Insecticidal activity against Culex pipiens pallens (mosquito) assessed as insect mortality at 2.5 ug/kg measured 1 day post compound treatment; settings: 24 h; summary of the method: as §3
[22] = tested on: Culex pipiens pallens; experiment: Insecticidal activity against Culex pipiens pallens (mosquito) assessed as insect mortality at 10 ug/kg measured 1 day post compound treatment; settings: 24 h; summary of the method: as §3
[23] = tested on: Culex pipiens pallens; experiment: Insecticidal activity against Culex pipiens pallens (mosquito) assessed as insect mortality at 5 ug/kg measured 1 day post compound treatment; settings: 24 h; summary of the method: as §3

Compound | mortality at 50 mg/kg [1] [%] | mortality at 50 mg/kg [2] [%] | mortality at 10 mg/kg [3] [%] | mortality at 0.025 mg/kg [5] [%] | mortality at 2.5 mg/kg [6] [%] | mortality at 0.1 mg/kg [7] [%] | mortality at 2.5 mg/kg [8] [%] | mortality at 200 mg/kg [10] [%] | mortality at 0.05 mg/kg [11] [%] | mortality at 100 mg/kg [12] [%] | mortality at 5 mg/kg [13] [%] | mortality at 5 mg/kg [14] [%] | mortality at 200 mg/kg [15] [%] | mortality at 25 mg/kg [16] [%] | mortality at 25 mg/kg [17] [%] | mortality at 10 mg/kg [18] [%] | mortality at 100 mg/kg [19] [%] | mortality at 0.0025 mg/kg [21] [%] | mortality at 0.01 mg/kg [22] [%] | mortality at 0.005 mg/kg [23] [%] | also measured
CCCOC(Nc1c([S+]([O-])CC)c(C#N)nn1-c1c(Cl)cc(C(F)(F)F)cc1Cl)C(Cl)(Cl)Cl (stereo not drawn) | 100 | 100 | 44 | 0 | 0 | 100 | 89 | 100 | 100 | 100 | 100 | 27 | 100 | 100 | 87 | 100 | 100 | – | – | – | RatioLC50 [4]: 7.9; LC50 [9]: 1.4873 mg/kg
CCCOC(Nc1c([S+](C)[O-])c(C#N)nn1-c1c(Cl)cc(C(F)(F)F)cc1Cl)C(Cl)(Cl)Cl (stereo not drawn) | 100 | 100 | 71 | 50 | 0 | 100 | 0 | 100 | 100 | 100 | 91 | 30 | 100 | 100 | 100 | 100 | 100 | – | – | – | mortality at 200 mg/kg [20]: 40%; RatioLC50 [4]: 4.3; LC50 [9]: 2.7616 mg/kg
COC(Nc1c([S+](C)[O-])c(C#N)nn1-c1c(Cl)cc(C(F)(F)F)cc1Cl)C(Cl)(Cl)Cl (stereo not drawn) | 100 | 100 | 91 | – | 34 | 100 | 0 | 100 | 50 | 100 | 88 | 88 | 100 | 100 | 100 | 100 | 100 | – | – | – | RatioLC50 [4]: 4.2; LC50 [9]: 2.8848 mg/kg
CCSc1c(C#N)nn(-c2c(Cl)cc(C(F)(F)F)cc2Cl)c1NC(OCCCl)C(Cl)(Cl)Cl (stereo not drawn) | 100 | 88 | 27 | 100 | – | 100 | – | 100 | 100 | 100 | 0 | 0 | 100 | 100 | 43 | 51 | 100 | 60 | 100 | 100 | –
CCSc1c(C#N)nn(-c2c(Cl)cc(C(F)(F)F)cc2Cl)c1NC(OCCF)C(Cl)(Cl)Cl (stereo not drawn) | 100 | 100 | 29 | 100 | – | 100 | – | 100 | 100 | 100 | 0 | 0 | 100 | 29 | 100 | 11 | 100 | – | 100 | 0 | mortality at 200 mg/kg [20]: 20%
CCSc1c(C#N)nn(-c2c(Cl)cc(C(F)(F)F)cc2Cl)c1NC(OC)C(Cl)(Cl)Cl (stereo not drawn) | 80 | 94 | 0 | 100 | – | 100 | – | 100 | 100 | 100 | – | – | 93 | 62 | 34 | 0 | 90 | 30 | 100 | 100 | –
CCCOC(Nc1c(SC)c(C#N)nn1-c1c(Cl)cc(C(F)(F)F)cc1Cl)C(Cl)(Cl)Cl (stereo not drawn) | 90 | 36 | 0 | 100 | – | 100 | 0 | 100 | 100 | 100 | 0 | – | 100 | 43 | 17 | 21 | 100 | 100 | 100 | 100 | –
CCOC(Nc1c(SC)c(C#N)nn1-c1c(Cl)cc(C(F)(F)F)cc1Cl)C(Cl)(Cl)Cl (stereo not drawn) | 56 | 100 | 68 | 100 | 0 | 100 | – | 100 | 100 | 100 | 0 | 43 | 100 | 43 | 84 | 0 | 100 | 80 | 100 | 100 | –
COC(Nc1c(SC)c(C#N)nn1-c1c(Cl)cc(C(F)(F)F)cc1Cl)C(Cl)(Cl)Cl (stereo not drawn) | 100 | 100 | 86 | 100 | 25 | 100 | 0 | 100 | 100 | 100 | 43 | 76 | 100 | 94 | 100 | 89 | 100 | 70 | 100 | 100 | –
CC[S+]([O-])c1c(C#N)nn(-c2c(Cl)cc(C(F)(F)F)cc2Cl)c1N (stereo not drawn) [ETHIPROLE] | 100 | 100 | 23 | 50 | – | 100 | – | 100 | 100 | 100 | 0 | 0 | 100 | 100 | 69 | 31 | 100 | – | – | – | mortality at 200 mg/kg [20]: 0%; LC50 [9]: 11.7263 mg/kg
